Assay results: ChEMBL document CHEMBL3272012, “5-(Tetradecyloxy)-2-furancarboxylic acid and related hypolipidemic fatty acid-like alkyloxyarylcarboxylic acids” (J Med Chem, 1977)

Experiments:
Rattus norvegicus [1] = test: Increase in liver weight in Wistar rat at 311 umol/kg/day administered through diet for 10 days; assay type: ADME, organism-based; settings: in vivo, po, 240 h
Rattus norvegicus [2] = test: Increase in cholesterol level in Wistar rat liver at 311 umol/kg/day administered through diet for 10 days; assay type: ADME, organism-based; settings: in vivo, po, 240 h
Rattus norvegicus [3] = test: Hypolipidemic activity in Wistar rat assessed as reduction in plasma cholesterol level at 311 umol/kg/day administered through diet for 10 days; assay type: functional; settings: 240 h
Method in brief: (§1)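 Young male Wistar rats, 170-190 g at start, in groups of six, given compound mixed into Purina Lab Chow ad libitum for 4 or 10 days as stated. Daily dose was calculated from food consumption and body weight. Plasma was taken by cardiac puncture at the end and cholesterol measured by automated procedure. Results are % reduction versus a concurrent untreated control group, with Student's t test.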

Rattus norvegicus [4] = test: Hypolipidemic activity in Wistar rat assessed as reduction in plasma triglyceride level at 311 umol/kg/day administered through diet for 10 days; assay type: functional; settings: 240 h
Method in brief: (§2)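 Young male Wistar rats, 170-190 g initial weight, six per group, fed drug mixed thoroughly into Purina Lab Chow ad libitum for the stated days; daily dose calculated from food consumption and body weight. Bled by cardiac puncture at end; plasma cholesterol and triglycerides by automated procedures, expressed as percent reduction versus simultaneous untreated controls; Student's t test.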

Rattus norvegicus [5] = test: Increase in cholesterol level in Wistar rat liver at 406 umol/kg/day administered through diet for 4 days; assay type: ADME, organism-based; settings: in vivo, po, 96 h
Rattus norvegicus [6] = test: Increase in liver weight in Wistar rat at 406 umol/kg/day administered through diet for 4 days; assay type: ADME, organism-based; settings: in vivo, po, 96 h
Rattus norvegicus [7] = test: Hypolipidemic activity in Wistar rat assessed as reduction in plasma cholesterol level at 406 umol/kg/day administered through diet for 4 days; assay type: functional; settings: 96 h; method in brief: as §1
Rattus norvegicus [8] = test: Hypolipidemic activity in Wistar rat assessed as reduction in plasma triglyceride level at 406 umol/kg/day administered through diet for 4 days; assay type: functional; settings: 96 h
Rattus norvegicus [9] = test: Hypolipidemic activity in Wistar rat assessed as reduction in plasma triglyceride level at 339 umol/kg/day administered through diet for 4 days; assay type: functional; settings: 96 h
Method in brief: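 Young male Wistar rats (170-190 g initial weight), groups of six, were fed compound mixed into lab chow ad libitum for 4 or 10 days alongside an untreated control group. Daily dose was calculated from food consumption and body weight. Rats were bled by cardiac puncture, and plasma triglyceride was measured by automated procedure. Results are expressed as percent reduction from simultaneous controls, with Student's t test.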

Rattus norvegicus [10] = test: Hypolipidemic activity in Wistar rat assessed as reduction in plasma cholesterol level at 339 umol/kg/day administered through diet for 4 days; assay type: functional; settings: 96 h; method in brief: as §1
Rattus norvegicus [11] = test: Increase in liver weight in Wistar rat at 339 umol/kg/day administered through diet for 4 days; assay type: ADME, organism-based; settings: in vivo, po, 96 h
Rattus norvegicus [12] = test: Increase in cholesterol level in Wistar rat liver at 339 umol/kg/day administered through diet for 4 days; assay type: ADME, organism-based; settings: in vivo, po, 96 h
Rattus norvegicus [13] = test: Increase in cholesterol level in Wistar rat liver at 509 umol/kg/day administered through diet for 4 days; assay type: ADME, organism-based; settings: in vivo, po, 96 h
Rattus norvegicus [14] = test: Increase in liver weight in Wistar rat at 509 umol/kg/day administered through diet for 4 days; assay type: ADME, organism-based; settings: in vivo, po, 96 h
Rattus norvegicus [15] = test: Hypolipidemic activity in Wistar rat assessed as reduction in plasma triglyceride level at 509 umol/kg/day administered through diet for 4 days; assay type: functional; settings: 96 h
Rattus norvegicus [16] = test: Hypolipidemic activity in Wistar rat assessed as reduction in plasma cholesterol level at 509 umol/kg/day administered through diet for 4 days; assay type: functional; settings: 96 h
Method in brief: (§3)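 Young male Wistar rats, 170-190 g initial weight, groups of six, given compound mixed thoroughly into Purina Lab Chow ad libitum for 4 or 10 days as stated. Daily dose calculated from food consumption and body weight. Bled by cardiac puncture at end of treatment; plasma cholesterol measured by automated procedure. Expressed as percent reduction versus simultaneous untreated control group; Student's t test.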

Rattus norvegicus [17] = test: Increase in cholesterol level in Wistar rat liver at 459 umol/kg/day administered through diet for 10 days; assay type: ADME, organism-based; settings: in vivo, po, 240 h
Rattus norvegicus [18] = test: Hypolipidemic activity in Wistar rat assessed as reduction in plasma cholesterol level at 459 umol/kg/day administered through diet for 10 days; assay type: functional; settings: 240 h; method in brief: as §3
Rattus norvegicus [19] = test: Hypolipidemic activity in Wistar rat assessed as reduction in plasma triglyceride level at 459 umol/kg/day administered through diet for 10 days; assay type: functional; settings: 240 h
Rattus norvegicus [20] = test: Increase in liver weight in Wistar rat at 459 umol/kg/day administered through diet for 10 days; assay type: ADME, organism-based; settings: in vivo, po, 240 h
Rattus norvegicus [21] = test: Hypolipidemic activity in Wistar rat assessed as reduction in plasma cholesterol level at 312 umol/kg/day administered through diet for 10 days; assay type: functional; settings: 240 h; method in brief: as §1
Rattus norvegicus [22] = test: Hypolipidemic activity in Wistar rat assessed as reduction in plasma triglyceride level at 312 umol/kg/day administered through diet for 10 days; assay type: functional; settings: 240 h; method in brief: as §2
Rattus norvegicus [23] = test: Increase in cholesterol level in Wistar rat liver at 312 umol/kg/day administered through diet for 10 days; assay type: ADME, organism-based; settings: in vivo, po, 240 h
Rattus norvegicus [24] = test: Increase in liver weight in Wistar rat at 312 umol/kg/day administered through diet for 10 days; assay type: ADME, organism-based; settings: in vivo, po, 240 h
Rattus norvegicus [25] = test: Increase in cholesterol level in Wistar rat liver at 385 umol/kg/day administered through diet for 4 days; assay type: ADME, organism-based; settings: in vivo, po, 96 h
Rattus norvegicus [26] = test: Increase in liver weight in Wistar rat at 385 umol/kg/day administered through diet for 4 days; assay type: ADME, organism-based; settings: in vivo, po, 96 h
Rattus norvegicus [27] = test: Hypolipidemic activity in Wistar rat assessed as reduction in plasma triglyceride level at 385 umol/kg/day administered through diet for 4 days; assay type: functional; settings: 96 h
Method in brief: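 Young male Wistar rats (170-190 g initial weight), groups of six, fed test compound mixed into Purina Lab Chow ad libitum; daily dose calculated from food consumption and body weight. Bled by cardiac puncture at end of treatment; plasma triglycerides measured by automated procedure. Results given as percent reduction versus a simultaneous untreated control group, with significance by Student's t test.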

Rattus norvegicus [28] = test: Hypolipidemic activity in Wistar rat assessed as reduction in plasma cholesterol level at 385 umol/kg/day administered through diet for 4 days; assay type: functional; settings: 96 h; method in brief: as §1
Rattus norvegicus [29] = test: Increase in liver weight in Wistar rat at 538 umol/kg/day administered through diet for 10 days; assay type: ADME, organism-based; settings: in vivo, po, 240 h
Rattus norvegicus [30] = test: Hypolipidemic activity in Wistar rat assessed as reduction in plasma triglyceride level at 538 umol/kg/day administered through diet for 10 days; assay type: functional; settings: 240 h
Rattus norvegicus [31] = test: Hypolipidemic activity in Wistar rat assessed as reduction in plasma cholesterol level at 538 umol/kg/day administered through diet for 10 days; assay type: functional; settings: 240 h; method in brief: as §3
Rattus norvegicus [32] = test: Increase in cholesterol level in Wistar rat liver at 538 umol/kg/day administered through diet for 10 days; assay type: ADME, organism-based; settings: in vivo, po, 240 h

## CCCCCCCCCCCCCCCCOc1ccc(C(=O)CC(=O)O)cc1
Rattus norvegicus [1]
  Activity: 0%
Rattus norvegicus [2]
  Activity: 0%
Rattus norvegicus [3]
  inhibition in vivo at 311 µmol/kg: 29%
Rattus norvegicus [4]
  inhibition in vivo at 311 µmol/kg: 49%

## CCCCCCCCCCCCCCOc1ccc(COC(C)=O)cc1
Rattus norvegicus [5]
  Activity: 11%
Rattus norvegicus [6]
  Activity: 17%
Rattus norvegicus [7]
  inhibition in vivo at 406 µmol/kg: 22%
Rattus norvegicus [8]
  inhibition in vivo at 406 µmol/kg: 62%

## CCCCCCCCCCCCCCCCOc1ccc(C(=O)CC(=O)OC)cc1
Rattus norvegicus [9]
  inhibition in vivo at 339 µmol/kg: 57%
Rattus norvegicus [10]
  inhibition in vivo at 339 µmol/kg: 32%
Rattus norvegicus [11]
  Activity: 18%
Rattus norvegicus [12]
  Activity: 2%

## CCCCCCCCCCCCCCOc1ccc(C)cc1
Rattus norvegicus [13]
  Activity: 0%
Rattus norvegicus [14]
  Activity: 10%
Rattus norvegicus [15]
  inhibition in vivo at 509 µmol/kg: 30%
Rattus norvegicus [16]
  inhibition in vivo at 509 µmol/kg: 0%

## CCCCCCCCCCCCCCOc1ccc(C(N)=O)cc1
Rattus norvegicus [17]
  Activity: 0%
Rattus norvegicus [18]
  inhibition in vivo at 459 µmol/kg: 3%
Rattus norvegicus [19]
  inhibition in vivo at 459 µmol/kg: 0%
Rattus norvegicus [20]
  Activity: 0%

## CCCCCCCCCCCCCCOc1ccc(C(=O)CC(=O)OCCNC(C)=O)cc1
Rattus norvegicus [21]
  inhibition in vivo at 312 µmol/kg: 35%
Rattus norvegicus [22]
  inhibition in vivo at 312 µmol/kg: 60%
Rattus norvegicus [23]
  Activity: 8%
Rattus norvegicus [24]
  Activity: 15%

## CCCCCCCCCCCCCCOc1ccc(COC(=O)OCC)cc1
Rattus norvegicus [25]
  Activity: 12%
Rattus norvegicus [26]
  Activity: 11%
Rattus norvegicus [27]
  inhibition in vivo at 385 µmol/kg: 70%
Rattus norvegicus [28]
  inhibition in vivo at 385 µmol/kg: 38%

## CCCCCCCCc1ccc(C(=O)O)cc1
Rattus norvegicus [29]
  Activity: 11%
Rattus norvegicus [30]
  inhibition in vivo at 538 µmol/kg: 21%
Rattus norvegicus [31]
  inhibition in vivo at 538 µmol/kg: 6%
Rattus norvegicus [32]
  Activity: 11%
